Test results: ChEMBL document CHEMBL1134546, “Structure-based design, synthesis, and biological evaluation of conformationally restricted novel 2-alkylthio-6-[1-(2,6-difluorophenyl)alkyl]-3,4-dihydro-5-alkylpyrimidin-4(3H)-ones as non-nucleoside inhibitors of HIV-1 reverse transcriptase” (J Med Chem, 2001)

system: Human immunodeficiency virus 1; test: Anti-HIV-1 activity determined as dose required to reduce p24 antigen levels.; type: functional; conditions: not given

SMILES | EC90 | EC99 | EC99.9
CCOCn1c(Cc2ccccc2)c(C(C)C)c(=O)[nH]c1=O [EMIVIRINE] | 14 nM | 0.041 µM | 0.082 µM
O=c1cc(Cc2c(F)cccc2F)nc(SC2CCCC2)[nH]1 | 80 nM | 0.15 µM | 0.3 µM
CC(c1cc(=O)[nH]c(SC2CCCC2)n1)c1c(F)cccc1F (stereo unspecified) | 15 nM | 0.035 µM | 0.09 µM
Cc1c(C(C)c2c(F)cccc2F)nc(SC2CCCC2)[nH]c1=O (stereo in doubt; 3w) | 6 nM | 0.015 µM | 0.033 µM
Cc1c(Cc2c(F)cccc2F)nc(SC2CCCC2)[nH]c1=O | 40 nM | 0.075 µM | 0.15 µM

The next lines start with results.

EC90 | SMILES | EC99 | EC99.9
42 nM | CC(C)Sc1nc(O)cc(C(C)c2c(F)cccc2F)n1 (stereo unspecified) | 0.083 µM | 0.19 µM
80 nM | CCC(c1cc(O)nc(SC2CCCC2)n1)c1c(F)cccc1F (stereo unspecified) | 0.15 µM | 0.3 µM
15 nM | CCC(c1cc(O)nc(SC(C)C)n1)c1c(F)cccc1F (stereo unspecified) | 0.035 µM | 0.09 µM
42 nM | CC(C)Sc1nc(Cc2c(F)cccc2F)cc(=O)[nH]1 | 0.083 µM | 0.19 µM
26 nM | Cc1c(Cc2c(F)cccc2F)nc(SC(C)C)[nH]c1=O | 0.065 µM | 0.15 µM

system: Human immunodeficiency virus 1; test: Effective concentration against HIV-1 induced cytopathogenicity in MT-4 cells; type: functional, organism-based, MT4; conditions: Human immunodeficiency virus 1, MT4
Method in brief: (§1)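 MT-4 cells (1 × 10⁴/well) incubated with serial compound dilutions (200 mM DMSO stock diluted in medium), with or without HIV-1 IIIB (100 CCID₅₀/well), 4 days at 37 °C in RPMI 1640 with 10% FCS. Viable cells counted by MTT. CC₅₀ from mock-infected cells and EC₅₀ as 50% protection from virus-induced cytopathicity, run in parallel. Mean of at least two experiments.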

SMILES | EC50
CCOCn1c(Cc2ccccc2)c(C(C)C)c(=O)[nH]c1=O [EMIVIRINE] | 30 nM
CSc1nc(O)c(C)c(C(C)c2c(F)cccc2F)n1 (stereo unspecified) | 40 nM
CC(c1ccccc1)c1cc(O)nc(SC2CCCCC2)n1 (stereo unspecified) | 600 nM
Cc1c(O)nc(SC(C)C)nc1C(C)c1c(F)cccc1F (stereo unspecified) | 7 nM
CCC(C)Sc1nc(O)c(C)c(C(C)c2c(F)cccc2F)n1 (stereo unspecified) | 30 nM
CCC(c1ccccc1)c1cc(O)nc(SC(C)C)n1 (stereo unspecified) | 800 nM
CC(C)Sc1nc(O)cc(C(C)c2ccccc2)n1 (stereo unspecified) | 900 nM
O=c1cc(Cc2c(F)cccc2F)nc(SC2CCCC2)[nH]1 | 80 nM
CC(c1cc(=O)[nH]c(SC2CCCC2)n1)c1c(F)cccc1F (stereo unspecified) | 30 nM
Cc1c(Cc2c(F)cccc2F)nc(SC2CCCC2)[nH]c1=O | 80 nM

The remaining lines, values ahead:

EC50 | SMILES
40 nM | CCC(C)Sc1nc(O)cc(Cc2c(F)cccc2F)n1 (stereo unspecified)
400 nM | CCC(C)Sc1nc(O)cc(C(CC)c2ccccc2)n1 (stereo unspecified)
8 nM | CCCCSc1nc(O)c(C)c(C(C)c2c(F)cccc2F)n1 (stereo unspecified)
50 nM | CC(C)Sc1nc(O)cc(C(C)c2c(F)cccc2F)n1 (stereo unspecified)
50 nM | CCC(c1cc(O)nc(SC2CCCCC2)n1)c1c(F)cccc1F (stereo unspecified)
1200 nM | CC(C)Sc1nc(O)cc(C(C)c2c(Cl)cccc2Cl)n1 (stereo unspecified)
30 nM | CCC(C)Sc1nc(O)cc(C(C)c2c(F)cccc2F)n1 (stereo unspecified)
230 nM | CCC(C)Sc1nc(O)cc(C(C)c2ccccc2)n1 (stereo unspecified)
400 nM | CCC(c1cc(O)nc(SC(C)C)n1)c1c(Cl)cccc1Cl (stereo unspecified)
150 nM | CCC(c1cc(O)nc(SC2CCCC2)n1)c1c(F)cccc1F (stereo unspecified)
80 nM | CCC(c1cc(O)nc(SC(C)C)n1)c1c(F)cccc1F (stereo unspecified)
50 nM | CC(C)Sc1nc(Cc2c(F)cccc2F)cc(=O)[nH]1
50 nM | Cc1c(Cc2c(F)cccc2F)nc(SC(C)C)[nH]c1=O

same assay, conditions: mt4

SMILES | EC50
Cc1c(C(C)c2c(F)cccc2F)nc(SC2CCCC2)[nH]c1=O (stereo in doubt; 3w) | 6 nM

system: MT4; test: Cytotoxicity against MT-4 cells.; type: functional, Homo sapiens; conditions: Homo sapiens, MT4; method in brief: as §1

SMILES | CC50
CCC(C)Sc1nc(O)cc(C(CC)c2ccccc2)n1 (stereo unspecified) | > 200 µM
CCCCSc1nc(O)c(C)c(C(C)c2c(F)cccc2F)n1 (stereo unspecified) | 112 µM
CC(C)Sc1nc(O)cc(C(C)c2c(F)cccc2F)n1 (stereo unspecified) | 167 µM
CCC(c1cc(O)nc(SC2CCCCC2)n1)c1c(F)cccc1F (stereo unspecified) | > 200 µM
CSc1nc(O)c(C)c(C(C)c2c(F)cccc2F)n1 (stereo unspecified) | > 200 µM
CC(c1ccccc1)c1cc(O)nc(SC2CCCCC2)n1 (stereo unspecified) | 149 µM
Cc1c(O)nc(SC(C)C)nc1C(C)c1c(F)cccc1F (stereo unspecified) | > 200 µM
CC(C)Sc1nc(O)cc(C(C)c2c(Cl)cccc2Cl)n1 (stereo unspecified) | 117 µM
CCC(C)Sc1nc(O)c(C)c(C(C)c2c(F)cccc2F)n1 (stereo unspecified) | > 200 µM
CCC(c1ccccc1)c1cc(O)nc(SC(C)C)n1 (stereo unspecified) | 200 µM
CC(C)Sc1nc(O)cc(C(C)c2ccccc2)n1 (stereo unspecified) | > 200 µM
CCC(C)Sc1nc(O)cc(C(C)c2c(F)cccc2F)n1 (stereo unspecified) | > 200 µM
CC(c1cc(=O)[nH]c(SC2CCCC2)n1)c1c(F)cccc1F (stereo unspecified) | > 200 µM
CCC(C)Sc1nc(O)cc(C(C)c2ccccc2)n1 (stereo unspecified) | 200 µM
CCC(c1cc(O)nc(SC(C)C)n1)c1c(Cl)cccc1Cl (stereo unspecified) | > 200 µM
CCC(c1cc(O)nc(SC2CCCC2)n1)c1c(F)cccc1F (stereo unspecified) | > 200 µM
CCC(c1cc(O)nc(SC(C)C)n1)c1c(F)cccc1F (stereo unspecified) | 70 µM

system: MT4; test: Anti-HIV-1 activity against WTIIIB HIV-1 strain in MT-4 cells; type: functional, cell-based; conditions: Homo sapiens

SMILES | EC50
CSc1nc(O)c(C)c(C(C)c2c(F)cccc2F)n1 (stereo unspecified) | 37 nM
CCC(C)Sc1nc(O)c(C)c(C(C)c2c(F)cccc2F)n1 (stereo unspecified) | 20 nM
Cc1c(Cc2c(F)cccc2F)nc(SC2CCCC2)[nH]c1=O | 40 nM

system: MT4; test: Anti-HIV-1 activity against Y181C HIV-1 strain in MT-4 cells; type: functional, cell-based; conditions: Homo sapiens

SMILES | EC50
CSc1nc(O)c(C)c(C(C)c2c(F)cccc2F)n1 (stereo unspecified) | > 10000 nM
CCC(C)Sc1nc(O)c(C)c(C(C)c2c(F)cccc2F)n1 (stereo unspecified) | 300 nM
Cc1c(Cc2c(F)cccc2F)nc(SC2CCCC2)[nH]c1=O | 1200 nM

target: Human immunodeficiency virus type 1 reverse transcriptase (Human immunodeficiency virus 1, UniProt Q72547); test: Inhibitory activity against HIV-1 recombinant reverse transcriptase.; conditions: not given

SMILES | IC50
CSc1nc(O)c(C)c(C(C)c2c(F)cccc2F)n1 (stereo unspecified) | 20 nM
Cc1c(O)nc(SC(C)C)nc1C(C)c1c(F)cccc1F (stereo unspecified) | 19 nM
CCC(C)Sc1nc(O)c(C)c(C(C)c2c(F)cccc2F)n1 (stereo unspecified) | 20 nM
CCC(c1ccccc1)c1cc(O)nc(SC(C)C)n1 (stereo unspecified) | 2300 nM
CC(C)Sc1nc(O)cc(C(C)c2ccccc2)n1 (stereo unspecified) | 2300 nM
CC(c1cc(=O)[nH]c(SC2CCCC2)n1)c1c(F)cccc1F (stereo unspecified) | 50 nM
Cc1c(C(C)c2c(F)cccc2F)nc(SC2CCCC2)[nH]c1=O (stereo in doubt; 3w) | 5 nM

system: MT4; test: CC50/EC50 ratio of the compound; type: functional; conditions: not given
Method in brief: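 Selectivity index, calculated as CC₅₀/EC₅₀. Both values come from the parallel MTT readout in mock-infected and HIV-1 IIIB-infected MT-4 cells (4-day incubation at 37 °C).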

SMILES | Selectivity index
CCOCn1c(Cc2ccccc2)c(C(C)C)c(=O)[nH]c1=O [EMIVIRINE] | 6666
CCC(C)Sc1nc(O)cc(Cc2c(F)cccc2F)n1 (stereo unspecified) | >5000
CCC(C)Sc1nc(O)cc(C(CC)c2ccccc2)n1 (stereo unspecified) | >500
CCCCSc1nc(O)c(C)c(C(C)c2c(F)cccc2F)n1 (stereo unspecified) | 14000
CC(C)Sc1nc(O)cc(C(C)c2c(F)cccc2F)n1 (stereo unspecified) | 3340
CCC(c1cc(O)nc(SC2CCCCC2)n1)c1c(F)cccc1F (stereo unspecified) | 2600
CSc1nc(O)c(C)c(C(C)c2c(F)cccc2F)n1 (stereo unspecified) | >5000
CC(c1ccccc1)c1cc(O)nc(SC2CCCCC2)n1 (stereo unspecified) | 248
Cc1c(O)nc(SC(C)C)nc1C(C)c1c(F)cccc1F (stereo unspecified) | >28570
CC(C)Sc1nc(O)cc(C(C)c2c(Cl)cccc2Cl)n1 (stereo unspecified) | 97.5
CCC(C)Sc1nc(O)c(C)c(C(C)c2c(F)cccc2F)n1 (stereo unspecified) | 6666
CCC(c1ccccc1)c1cc(O)nc(SC(C)C)n1 (stereo unspecified) | 250
CC(C)Sc1nc(O)cc(C(C)c2ccccc2)n1 (stereo unspecified) | >222
CCC(C)Sc1nc(O)cc(C(C)c2c(F)cccc2F)n1 (stereo unspecified) | >6666
O=c1cc(Cc2c(F)cccc2F)nc(SC2CCCC2)[nH]1 | >2500
CC(c1cc(=O)[nH]c(SC2CCCC2)n1)c1c(F)cccc1F (stereo unspecified) | >6666
CCC(C)Sc1nc(O)cc(C(C)c2ccccc2)n1 (stereo unspecified) | 870
CCC(c1cc(O)nc(SC(C)C)n1)c1c(Cl)cccc1Cl (stereo unspecified) | >500
CCC(c1cc(O)nc(SC2CCCC2)n1)c1c(F)cccc1F (stereo unspecified) | 1333
Cc1c(C(C)c2c(F)cccc2F)nc(SC2CCCC2)[nH]c1=O (stereo in doubt; 3w) | >33333
Cc1c(Cc2c(F)cccc2F)nc(SC2CCCC2)[nH]c1=O | >2500
CCC(c1cc(O)nc(SC(C)C)n1)c1c(F)cccc1F (stereo unspecified) | 875
CC(C)Sc1nc(Cc2c(F)cccc2F)cc(=O)[nH]1 | >4000
Cc1c(Cc2c(F)cccc2F)nc(SC(C)C)[nH]c1=O | >4000

system: not listed separately; test: Y181C/WTIIIB ratio of the compound; type: functional; conditions: not given
Method in brief: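 Fold resistance, given as the EC₅₀ against Y181C mutant HIV-1 divided by the EC₅₀ against wild-type IIIB. Each EC₅₀ is the dose giving 50% protection of MT-4 cells from virus-induced cytopathicity, read by MTT.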

SMILES | Fold resistance
CSc1nc(O)c(C)c(C(C)c2c(F)cccc2F)n1 (stereo unspecified) | > 270
CCC(C)Sc1nc(O)c(C)c(C(C)c2c(F)cccc2F)n1 (stereo unspecified) | 15
Cc1c(Cc2c(F)cccc2F)nc(SC2CCCC2)[nH]c1=O | 30
